According to ChEMBL document CHEMBL1806383, “Optimisation of pharmacokinetic properties to afford an orally bioavailable and selective V1A receptor antagonist” (Bioorg Med Chem Lett, 2011):

Key:
[1] = Apparent permeability of the compound from apical to basolateral side of human Caco2 cells; type: ADME, cell-based; settings: Caco-2
[2] = Oral bioavailability in Sprague-Dawley rat at 10 mg/kg; type: ADME, organism-based; settings: in vivo
Outline: (§1)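 Male Sprague–Dawley rat, oral 10 mg/kg in 0.5% (w/v) gelatin in 5% (w/v) mannitol.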

Rattus norvegicus [3] = assay: Volume of distribution at steady state in Sprague-Dawley rat at 10 mg/kg, po; type: ADME, organism-based; set-up: dose 10 mg/kg, route oral; settings: in vivo; outline: as §1
[4] = Oral bioavailability in Sprague-Dawley rat at 5 mg/kg; type: ADME, organism-based; settings: in vivo
Outline: (§2)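 Male Sprague–Dawley rat, oral 5 mg/kg in 0.5% (w/v) gelatin in 5% (w/v) mannitol.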

[5] = Volume of distribution at steady state in Sprague-Dawley rat at 1 mg/kg, iv and 5 mg/kg, po; type: ADME, organism-based; settings: in vivo, read-out: Vdss
Outline: (§3)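 Male Sprague–Dawley rats; iv 1 mg/kg in 30% DMA in saline and po 5 mg/kg in 0.5% (w/v) gelatin in 5% (w/v) mannitol.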

[6] = Cmax in Sprague-Dawley rat at 1 mg/kg, iv and 5 mg/kg, po; type: ADME, organism-based; settings: in vivo; outline: as §3
[7] = Tmax in Sprague-Dawley rat at 1 mg/kg, iv and 5 mg/kg, po; type: ADME, organism-based; settings: in vivo; outline: as §3
[8] = Volume of distribution at steady state in cynomolgus monkey at 1 mg/kg, iv and 3 mg/kg, po; type: ADME, organism-based, Macaca fascicularis; settings: in vivo, read-out: Vdss
Outline: (§4)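 Cynomolgus monkey; iv 1 mg/kg in 30% DMA in saline and po 3 mg/kg in 0.5% (w/v) gelatin in 5% (w/v) mannitol.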

[9] = Cmax in cynomolgus monkey at 1 mg/kg, iv and 3 mg/kg, po; type: ADME, organism-based, Macaca fascicularis; settings: in vivo; outline: as §4
[10] = Tmax in cynomolgus monkey at 1 mg/kg, iv and 3 mg/kg, po; type: ADME, organism-based, Macaca fascicularis; settings: in vivo; outline: as §4
[11] = Oral bioavailability in cynomolgus monkey at 3 mg/kg; type: ADME, organism-based, Macaca fascicularis; settings: in vivo; outline: as §4
Rattus norvegicus [12] = assay: Volume of distribution at steady state in Sprague-Dawley rat at 5 mg/kg, po; type: ADME, organism-based; set-up: dose 5 mg/kg, route oral; settings: in vivo; outline: as §2

Row | SMILES | Papp A→B [1] | further results
1 | O=C(Cc1ccc(Cl)cc1)N[C@H](Cc1ccc(Cl)cc1)C(=O)NC1CCCNCC1 (some centres not stated) | < 10 ×10⁻⁶ cm/s | –
2 | CN(C)[C@H]1CC[C@H](NC(=O)[C@@H](Cc2ccc(Cl)cc2)NC(=O)Cc2ccc(F)cc2)CC1 | < 10 ×10⁻⁶ cm/s | –
3 | O=C(Cc1ccc(Cl)cc1)N[C@H](Cc1ccc(Cl)cc1)C(=O)NCCCO | – | bioavailability [2]: 43%; Vdss (Rattus norvegicus [3]): 2 L/kg
4 | CN(C)[C@H]1CC[C@H](NC(=O)[C@@H](Cc2ccc(Cl)cc2)NC(=O)C2(c3ccc(F)cc3)CCCC2)CC1 | < 10 ×10⁻⁶ cm/s | –
5 | CN1CCC(NC(=O)[C@@H](Cc2ccc(Cl)cc2)NC(=O)Cc2ccc(Cl)cc2)CC1 | < 10 ×10⁻⁶ cm/s | –
6 | CN(C)[C@H]1CC[C@H](NC(=O)[C@@H](Cc2ccc(Cl)cc2)NC(=O)Cc2ccc(Cl)cc2)CC1 | < 10 ×10⁻⁶ cm/s | –
7 | CN(C)[C@H]1CC[C@H](NC(=O)[C@@H](Cc2ccc(Cl)cc2)NC(=O)C2(c3ccc(F)cc3)CC2)CC1 | < 10 ×10⁻⁶ cm/s | bioavailability [4]: 30%; Vd [5]: 11.8 L/kg; Cmax [6]: 35 ng/mL; Tmax [7]: 5.8 h; Vd [8]: 6.4 L/kg; Cmax [9]: 41 ng/mL; Tmax [10]: 2.7 h; bioavailability [11]: 20%
8 | COc1ccc(C[C@@H](NC(=O)C2(c3ccc(Cl)cc3)CC2)C(=O)N[C@H]2CC[C@H](N(C)C)CC2)cc1 | < 10 ×10⁻⁶ cm/s | –
9 | CN1CCN(CCCNC(=O)[C@@H](Cc2ccc(Cl)cc2)NC(=O)Cc2ccc(Cl)cc2)CC1 | < 10 ×10⁻⁶ cm/s | –
10 | CN(C)CCCNC(=O)[C@@H](Cc1ccc(Cl)cc1)NC(=O)C1(c2ccc(Cl)cc2)CC1 | < 10 ×10⁻⁶ cm/s | –
11 | O=C(Cc1ccc(Cl)cc1)N[C@H](Cc1ccc(Cl)cc1)C(=O)NC1CCCC(O)C1 (stereo in doubt; 17e) | < 10 ×10⁻⁶ cm/s | –
12 | CN(C)[C@H]1CC[C@H](NC(=O)[C@@H](Cc2ccc(Cl)cc2)NC(=O)C2(c3ccc(Cl)cc3)CC2)CC1 | < 10 ×10⁻⁶ cm/s | bioavailability [4]: 17%; Vdss (Rattus norvegicus [12]): 9 L/kg
13 | O=C(Cc1ccc(Cl)cc1)N[C@H](Cc1ccc(Cl)cc1)C(=O)N[C@H]1C[C@H]2CC[C@@H](C1)N2 | < 10 ×10⁻⁶ cm/s | –
14 | CN(C)[C@H]1CC[C@H](NC(=O)[C@@H](Cc2ccc(F)cc2)NC(=O)C2(c3ccc(Cl)cc3)CC2)CC1 | < 10 ×10⁻⁶ cm/s | –
15 | CCCNC(=O)[C@@H](Cc1ccc(Cl)cc1)NC(=O)Cc1ccc(Cl)cc1 | < 10 ×10⁻⁶ cm/s | –
16 | O=C(Cc1ccc(Cl)cc1)N[C@H](Cc1ccc(Cl)cc1)C(=O)NC1CCNCC1 | < 10 ×10⁻⁶ cm/s | –
17 | CN(C)CCCNC(=O)[C@@H](Cc1ccc(Cl)cc1)NC(=O)Cc1ccc(Cl)cc1 | < 10 ×10⁻⁶ cm/s | –
18 | CC(CCO)NC(=O)[C@@H](Cc1ccc(Cl)cc1)NC(=O)Cc1ccc(Cl)cc1 (stereo in doubt; 17c) | < 10 ×10⁻⁶ cm/s | –
19 | O=C(Cc1ccc(Cl)cc1)N[C@H](Cc1ccc(Cl)cc1)C(=O)NC1CCCCC1O (stereo in doubt; 17h) | > 20 ×10⁻⁶ cm/s | –
20 | CN(C)[C@H]1CC[C@H](NC(=O)[C@@H](Cc2ccc(Cl)cc2)NC(=O)C2(c3ccc(Cl)cc3)CCC2)CC1 | < 10 ×10⁻⁶ cm/s | –
21 | O=C(Cc1ccc(Cl)cc1)N[C@H](Cc1ccc(Cl)cc1)C(=O)N[C@H]1CC[C@@H](O)CC1 | < 10 ×10⁻⁶ cm/s | –
